Experimental data gathered from unrelated publications.
Compare with care: the assays were run in different laboratories.
Target: Glycogen synthase kinase-3 beta (GSK3B, Homo sapiens, UniProt P49841)

For `Cc1cccc(C)c1NC(=O)c1ccccc1C(=O)O`, the inhibition was 18.9% (enzyme activity, inhibitor, ADP detection; 100 µM).
`Cc1ccc(C(=O)Nc2ccc(CN3CCN(C)CC3)c(C(F)(F)F)c2)cc1C#Cc1cnc2cccnn12` gave a remaining activity of 92% (enzyme activity, inhibitor; 23.5 nM).
`CCCOc1ccc(OC)c(F)c1C(=O)c1ccc(C(=O)N[C@@H]2CNC[C@H]2NC(=O)c2ccc3[nH]ncc3c2)cc1` gave a remaining activity of 67% (enzyme activity, inhibitor; 10 µM).
The remaining signal of `CNC(=O)c1cc(Oc2ccc(NC(=O)Nc3ccc(Cl)c(C(F)(F)F)c3)cc2)ccn1` is reported as 101% (cell-free assay; 0.5 µM).
With `C[C@@H](c1cccc(C#N)c1)n1cc(Cl)cc(C(N)=O)c1=N` the remaining binding was 88% (cell-free assay, competition with immobilised ligand; 1 µM).
`CC(C)(O)[C@H]1CC[C@H](Nc2ccc3ncc(-c4cccc(C(F)(F)F)c4)n3n2)CC1` gave a remaining activity of 81.6% (enzyme activity, inhibitor; 1 µM).
With `COc1cc2c(cc1OC)-c1c(oc3c4c(ccc3c1=O)OC(C)(C)C=C4)CO2` the inhibition was 10.4% (enzyme activity, inhibitor, ADP detection; 100 µM).
With `FC(F)c1nc2ccccc2n1-c1nc(N2CCOCC2)nc(N2CCOCC2)n1` the remaining activity was 79% (enzyme activity, inhibitor; 10 µM).
The activity vs control of `COc1cc(/C=C/C(=O)CC(=O)/C=C/c2ccc(O)c(OC)c2)ccc1O` is reported as 105% (enzyme activity, inhibitor; 1 µM).
With `COc1cccc(CNC(=O)c2nc3scc(COCc4ccc(C(=O)O)cc4)c3c(=O)[nH]2)c1` the remaining binding was 62.6% (cell-free assay, competition with immobilised ligand; 1 µM).
With `O=C(O)c1cn(C2CC2)c2cc(N3CCNCC3)c(F)cc2c1=O` the inhibition was 18.7% (enzyme activity, inhibitor, ADP detection; 100 µM).
The remaining binding of `O=C(O)[C@H]1[C@H](Cn2nnc3ccccc3c2=O)CC[C@@H]1C(=O)c1ccc(OCCC2CCOCC2)cc1` is reported as 100% (cell-free assay, competition with immobilised ligand; 1 µM).
`Cc1ccc(C(=O)NCc2ccsc2)cc1C#Cc1cn(C(C)C)c2ncnc(N)c12` has an activity vs control of 102% (enzyme activity, inhibitor; 1 µM).
`O=C1NC(=O)c2cc(Nc3ccc(F)cc3)c(Nc3ccc(F)cc3)cc21` has a remaining signal of 89.2% (cell-free assay; 0.5 µM).
For `O=C(Nc1cnn(-c2csc(C(=O)NC3COC3)c2)c1)Nc1ccccc1Cl`, the remaining activity was 95% (enzyme activity, inhibitor; 5 µM).
`CCN(CC)c1ccc(C2=NNC(=O)CC2C)cc1[N+](=O)[O-]` (stereo not shown) gave a remaining activity of 93% (enzyme activity, inhibitor; 10 µM).
With `Nc1nc(Nc2ccc(S(N)(=O)=O)cc2)nn1C(=O)c1c(F)cccc1F` the remaining signal was 22% (cell-free assay; 0.5 µM).
With `CCC(=O)N[C@@H]1CC[C@H](C(=O)N(C)c2ccc(-c3nc4ccccc4o3)cc2)C1` the remaining binding was 96% (cell-free assay, competition with immobilised ligand; 1 µM).
The remaining signal of `N#CCCc1ccc2c(c1)-c1[nH]c3ccc([N+](=O)[O-])cc3c1CC(=O)N2` is reported as 2.71% (cell-free assay; 0.5 µM).
The activity vs control of `FC(F)(F)Oc1cccc(-c2cnc3ccc(-c4ccncc4)nn23)c1` is reported as 98% (enzyme activity, inhibitor, radiometric; 5 µM).
The remaining activity of `COc1cc(Nc2cnc(C#N)c(O[C@H](C)CN(C)C)n2)ncc1-c1cnn(C)c1` is reported as 90% (enzyme activity, inhibitor, radiometric; 1 µM).
With `Cc1ncc([N+](=O)[O-])n1CCO` the inhibition was 32.8% (enzyme activity, inhibitor, ADP detection; 100 µM).
With `Cn1c(=O)n(-c2ccc(C(C)(C)C#N)cc2)c2c3cc(-c4cnc5ccccc5c4)ccc3ncc21` the remaining activity was 76% (enzyme activity, inhibitor; 10 µM).
`CS(=O)(=O)NCC[C@H](NC(=O)c1cncc2c1cnn2-c1ccc(F)cc1)c1ccnc(S(C)(=O)=O)c1` gave a remaining binding of 100% (cell-free assay, competition with immobilised ligand; 1 µM).
For `O=C1Nc2ccc(Cl)cc2C1=Cc1cc(Cl)c(O)c(Cl)c1`, the remaining signal was 80.8% (cell-free assay; 0.5 µM).
For `O=C(O)c1cc(-c2ccc(F)cc2F)ccc1O`, the inhibition was 38.6% (enzyme activity, inhibitor, ADP detection; 100 µM).
The remaining binding of `Cn1cc(Cl)c2c(Oc3c(F)cc(Nc4cc(Cl)nc(N)n4)cc3F)ccnc21` is reported as 90% (cell-free assay, competition with immobilised ligand; 0.1 µM).
The inhibition of `O=c1cccc(C=Cc2ccc3c(c2)OCO3)o1` is reported as 26.1% (enzyme activity, inhibitor, ADP detection; 100 µM).
The remaining signal of `Nc1cccc(-c2cc3c(Oc4cccc(O)c4)ncnc3[nH]2)c1` is reported as 48.1% (cell-free assay; 0.5 µM).
`CC1CCc2c(N3CCC(O)CC3)c(F)cc3c(=O)c(C(=O)O)cn1c23` (stereo not shown) has an inhibition of 46.1% (enzyme activity, inhibitor, ADP detection; 100 µM).
The remaining signal of `O=Nc1c(-c2c(O)[nH]c3ccccc23)[nH]c2ccccc12` is reported as 27.3% (cell-free assay; 0.5 µM).
For `C[C@H](c1ccc(F)cc1)N(Cc1cccc(C(=O)O)c1)C(=O)c1cnc2ccccc2c1`, the remaining binding was 100% (cell-free assay, competition with immobilised ligand; 1 µM).
`O=c1c2ccccc2[nH]c(=S)n1CCN1CCC(=C(c2ccc(F)cc2)c2ccc(F)cc2)CC1` has a remaining activity of 112% (enzyme activity, inhibitor; 0.5 µM).
`CN(C)C1CCN(CC#Cc2nn(C3CCCC3)c3nc(NCc4ccccc4)ncc23)C1` (stereo not shown) has an inhibition of 7% (enzyme activity, inhibitor, FRET; 10 µM).
With `O=C(Nc1cnn(-c2csc(C(=O)NC3COC3)c2)c1)Nc1c(F)cccc1Cl` the remaining activity was 95.7% (enzyme activity, inhibitor; 5 µM).
`CCCOc1ccc([C@H]2[C@H](C(=O)O)[C@@H](c3ccc4c(c3)OCO4)CN2CC(=O)Nc2c(CC)cccc2CC)cc1` has a remaining binding of 73% (cell-free assay, competition with immobilised ligand; 1 µM).
`Oc1cc2c(cc1O)C1c3ccc(O)c(O)c3OCC1(O)C2` (stereo not shown) gave an inhibition of 50.5% (enzyme activity, inhibitor, ADP detection; 100 µM).
